# This is a sample that favours compounds with a hit; in the whole collection about 2.3% have one here.
# TRPC4 act: activators of mouse TRPC4 channel, primary screen, Fluo4 calcium, HEK293 TRPC4beta/mu-opioid cells | Short transient receptor potential channel 4 (Mus musculus), Q9QUQ5 | Fluo4 calcium fluorescence; stronger effect = higher value | B-score at 10 µM | 310,000 tested, 0.49% active | AID 2237, 2010;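 active = B-score above 5 SD of library B-scores, and initial fluorescence ratio not above library mean plus 5 SD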;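 note: positive B-score marks a calcium rise read as TRPC4 activation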
#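 System: HEK293 cells stably co-expressing mouse TRPC4beta and mu-opioid receptor; Schedule: Fluo4 dye loading 45 min at room temperature, 110 s recording; Detection: Fluo4 fluorescence, kinetic; Evaluation: B-scored integrated calcium fluorescence ratio; Controls: buffer (low) and maximal DAMGO (high).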
# TRPC4 block: inhibitors of mouse TRPC4 channel, primary screen, Fluo4 calcium, HEK293 TRPC4beta/mu-opioid cells; DAMGO-evoked Fluo4 calcium flux; stronger effect = lower value; Short transient receptor potential channel 4 (Mus musculus), Q9QUQ5; 300,000 tested, 0.39% active; B-score at 10 µM;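 active = B-score over 3 SD under the library average, no early fluorescence shift, positive overall ratio signal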
#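 Material: HEK293 cells with stable TRPC4beta plus mu-opioid receptor expression / Probe or stimulus: DAMGO in two steps, submaximal then maximal / Compound: single concentration per test compound / Technique: kinetic Fluo4 fluorescence imaging of calcium influx / Read-out: per-well B score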
# TRPC4 potent: positive allosteric modulators of TRPC4, primary screen, cell-based, mouse TRPC4beta, HEK293 mu-opioid, Fluo-4 calcium; Short transient receptor potential channel 4 (Mus musculus), Q9QUQ5; B-score at 10 µM; AID 2227, 2009; DAMGO EC20, Fluo-4 Ca2+ flux; stronger effect = higher value; 310,000 tested, 0.42% active;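 active = B-score of calcium response area above 5 SD of library B-scores, with initial fluorescence ratio within 5 SD of library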;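 note: B-score of integrated fluorescence ratio over time as area under calcium response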
# TRPC6 activator: mouse TRPC6 channel activators, primary screen, cell-based, HEK293, membrane potential dye; Short transient receptor potential channel 6 (Mus musculus), Q61143; AID 2550, 2010; B-score at 10 µM; HEK293-TRPC6 membrane potential dye fluorescence; stronger effect = higher value; 310,000 tested, 0.13% active;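 active = B-score of the integrated fluorescence ratio above library mean plus 3 SD, and starting fluorescence ratio within library mean plus 5 SD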;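 note: higher score means more depolarization so channel activation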
# TRPC6 inhibitor: mouse TRPC6 channel inhibitors, primary screen, cell-based, HEK293, membrane potential dye; Short transient receptor potential channel 6 (Mus musculus), Q61143; ACh-evoked depolarization; stronger effect = lower value; B-score at 10 µM; 310,000 tested, 1.1% active; AID 2553, 2010;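 active = B-score under library mean minus 3 SD, initial fluorescence not abnormally high, positive integrated signal ratio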;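 note: B-score derived from integrated fluorescence ratio over the kinetic read; more negative B-score means stronger inhibition of depolarization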
# The depositor's hits bear a star; i = inactive.
SMILES,TRPC4 act,TRPC4 block,TRPC4 potent,TRPC6 activator,TRPC6 inhibitor
CCCCn1c2ccccc2c2nnc(SCCN3CCCCC3)nc21,i,-7*,i,i,i
Cc1ccc(NS(=O)(=O)c2ccc(C(=O)N3CC(C)CC(C)C3)cc2)cc1 (stereo unspecified),104*,i,i,i,i
COc1ccc(-n2nc(C(=O)NCC(=O)Nc3cccc(Cl)c3)c3ccccc3c2=O)cc1,i,i,i,i,i
Cc1c(C)n(C)c2ccc(C(=O)N3CCN(c4ccccn4)CC3)cc12,i,i,i,i,i
O=C(CSc1nnc(CNC(=O)c2cccs2)o1)Nc1ccc(Br)cc1,i,i,i,i,i
Cc1ccc(-c2csc(NC(=O)C3CC=CCC3C(=O)O)c2C(=O)OC(C)C)cc1 (stereo unspecified),i,-5*,i,i,i
CCCS(=O)(=O)c1c(S(=O)(=O)CCC)c2ccc(C(N)=O)cn2c1C(=O)c1ccc(OC)cc1,i,i,20*,i,i
O=c1[nH]c2ccc(NCc3ccc(OCc4ccccc4Cl)cc3)cc2[nH]1,i,i,i,i,i
CCn1c(CCC(=O)N(C)CC(=O)Nc2cccc(F)c2)nc2cc(S(=O)(=O)N(C)C)ccc21,i,i,i,i,i
O=C(OCC(=O)N1CCOCC1)c1cccc(S(=O)(=O)N2CCCc3ccccc32)c1,i,i,15*,i,i
CC1CC(C)CN(CCCNC(=O)C2CCN(S(=O)(=O)N3CCCCC3)CC2)C1 (stereo unspecified),59*,i,i,i,i
CCCn1c(SCC(=O)NC(=O)Nc2ccc(C)cc2C)n[nH]c1=O,i,i,12*,i,i
Clc1ccc(-c2ccc(CNCc3ccccn3)o2)cc1,i,i,i,i,i
CC(=O)Nc1ccc(C2(c3ccc(NC(C)=O)cc3)C(=O)Nc3ccccc32)cc1,58*,-7*,i,i,i
CCn1c2ccc(F)cc2c2nnc(NN)nc21,i,i,18*,i,i
Cc1cc(N2CCN(c3ccccc3)CC2)nc2ccccc12,i,i,i,i,i
O=C1CCCc2nc(N3CCN(C(c4ccccc4)c4ccccc4)CC3)ncc21,43*,i,i,i,i
CC(C)OCCCNS(=O)(=O)c1ccc2c(c1)oc(=O)n2C,i,i,i,i,i
COc1cc2c(cc1OC)C(c1ccc(-c3ccc(Cl)cc3Cl)o1)=NCC2,i,i,i,i,i
Cc1cc(=O)n2[nH]c(N)c(N=Nc3ccccc3)c2n1,i,i,i,i,i
COc1ccc(CN(C)C(=O)c2ccc(NC(=O)CC3SC(N4CCCC4)=NC3=O)cc2)c(OC)c1OC (stereo unspecified),i,i,i,i,i
Cc1nonc1OCCN1CCN(c2ccccc2[N+](=O)[O-])CC1,i,i,i,i,i
CS(=O)(=O)N1CCN(c2ccccc2NC(=O)CSc2ccc(Cl)cc2)CC1,i,i,10*,i,i
CCN1CCN(c2nc(C)c3c(n2)CC(C)CC3=O)CC1 (stereo unspecified),i,i,15*,i,i
COc1cc(/C=C2\SC(=S)N(CCCCC(=O)O)C2=O)ccc1OS(=O)(=O)c1ccc(C)cc1,i,i,i,i,i
SMILES,TRPC4 act,TRPC4 block,TRPC4 potent,TRPC6 activator,TRPC6 inhibitor
CCC1CN(C(=O)N2CCC(C(=O)Nc3ccccc3OC)CC2)c2ccccc2O1 (stereo unspecified),i,i,i,i,i
Cc1cc(C)n2c(nc3ccccc32)c1C(=O)NN,i,i,i,i,i
c1ccc(COc2cccc(CNCc3ccccn3)c2)cc1,i,i,i,i,i
CN(CCc1ccccn1)C1CC(=O)N(c2ccc(Cl)cc2)C1=O (stereo unspecified),148*,i,i,i,i
CCC(Oc1ccc(Br)cc1)C(=O)N1CCN(c2ncccn2)CC1 (stereo unspecified),i,i,i,i,i
CCOc1ccc(-c2nnc(NC(=O)C3CCCC3)o2)cc1,i,i,i,i,i
COc1ccc(NC(=O)CN(C)CCOc2ccc(Cl)cc2)cc1OC,i,i,15*,i,i
CC(C)(C)c1ccc(OCc2ccc(C(=O)N3CCOCC3)o2)cc1,i,i,i,i,i
CCOP(=O)(OCC)c1nc(-c2cccc3ccccc23)oc1NCc1ccccc1,i,i,i,i,i
COC(=O)c1c(NC(=O)CSc2ncn[nH]2)sc(C)c1C,i,-7*,i,i,i
CCOc1ccc2ccccc2c1CNCCc1ccc(S(N)(=O)=O)cc1,i,-6*,i,i,i

# Assay outcomes (PubChem)
